Reference: BindingDB's records for doi:10.1021/jm800789h (National Cancer Institute-Frederick, 2009)
*1 amine or outer side, *2 acyl side, *3 side chain or, on linkers, in order; H or OH if unused. Where a SMILES comes first, the peptide text is derived from it. [ ]: non-standard residue; d: D form. The star is where a group is joined. X2 = O=C(c1cc(N=C=S)ccc1-c1c2ccc(=O)cc-2oc2cc(O)ccc12)*; Achc(cis-1,4) = O=C([C@H]1CC[C@@H](N[*:1])CC1)[*:2]; Achc(trans-4) = O=C([C@H]1CC[C@H](N[*:1])CC1)[*:2]; Azetidine3carboxylic = O=C(C1CN([*:1])C1)[*:2]; Phac(3-amino) = O=C(Cc1cccc(N[*:1])c1)[*:2]; X3 = C=CCCN([C@@H](CC(C)C)C(=O)[*:2])[*:1]; pY = N[C@@H](Cc1ccc(OP(=O)(O)O)cc1)C(=O)O; X1 = O=C(C1CN([*:3])CCN1[*:1])[*:2]; Trx = NC[C@H]1CC[C@H](C(=O)O)CC1; X6 = O=C([C@H](O)CCN[*:1])[*:2]; X4 = O=C(CC(O)CN[*:1])[*:2]; 4Amb = NCc1ccc(C(=O)O)cc1; 4Abz = Nc1ccc(C(=O)O)cc1; NH(but-3-enyl) = C=CCCN*; Inp = O=C(O)C1CCNCC1

The molecules below were run against T1, SHC-transforming protein 1 (Homo sapiens, UniProt P29353) (assay: Binding affinity to Shc Src homology 2 domain by fluorescence anisotropy).
T1 sequence (P29353 whole entry): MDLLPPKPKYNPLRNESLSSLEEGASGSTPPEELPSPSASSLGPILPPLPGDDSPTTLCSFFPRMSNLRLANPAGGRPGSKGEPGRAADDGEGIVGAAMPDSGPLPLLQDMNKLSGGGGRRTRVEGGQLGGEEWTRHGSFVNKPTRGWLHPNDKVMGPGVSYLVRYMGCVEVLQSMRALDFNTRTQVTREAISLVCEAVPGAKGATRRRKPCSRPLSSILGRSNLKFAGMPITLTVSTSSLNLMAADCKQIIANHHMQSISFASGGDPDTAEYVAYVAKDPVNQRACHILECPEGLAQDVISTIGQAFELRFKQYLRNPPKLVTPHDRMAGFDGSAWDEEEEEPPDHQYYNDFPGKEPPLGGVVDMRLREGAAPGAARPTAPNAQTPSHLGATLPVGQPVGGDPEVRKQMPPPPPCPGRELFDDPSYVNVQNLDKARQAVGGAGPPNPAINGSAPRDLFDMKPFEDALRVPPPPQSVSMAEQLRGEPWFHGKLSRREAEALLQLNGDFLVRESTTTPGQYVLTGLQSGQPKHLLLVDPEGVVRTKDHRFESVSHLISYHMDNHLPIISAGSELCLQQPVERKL
Summary of the method: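 Direct binding: 5 nM N-terminal fluorescein-labelled peptide in 10 mM HEPES, 150 mM NaCl pH 7.5 with 10% (v/v) DMSO; Shc SH2 protein serially diluted from 100 μM. Excitation 485 nm, parallel and perpendicular emission at 535 nm. Kd from fitting anisotropy versus protein concentration to a single-site binding model.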

Going from `CC(C)C[C@H](NC(=O)CNC(=O)[C@H](CCC(N)=O)NC(=O)[C@H](Cc1ccc(OP(=O)(O)O)cc1)NC(=O)C1CN(C(=O)c2cc(N=C=S)ccc2-c2c3ccc(=O)cc-3oc3cc(O)ccc23)C1)C(=O)N[C@@H](CO)C(N)=O` [4-((2S,5S,11S,14S)-1-amino-11-(3-amino-3-oxopropyl)-14-(1-(2-(6-hydroxy-3-oxo-3H-xanthen-9-yl)-5-isothiocyanatobenzoyl)azetidine-3-carboxamido)-2-(hydroxymethyl)-5-isobutyl-1,4,7,10,13-pentaoxo-3,6,9,12-tetraazapentadecan-15-yl)phenyl dihydrogen phosphate] (X2-[Azetidine3carboxylic][pY]QGLS-NH2) to `CC(C)C[C@H](NC(=O)CNC(=O)[C@H](CCC(N)=O)NC(=O)[C@H](Cc1ccc(OP(=O)(O)O)cc1)NC(=O)C1CCN(C(=O)c2cc(N=C=S)ccc2-c2c3ccc(=O)cc-3oc3cc(O)ccc23)CC1)C(=O)N[C@@H](CO)C(N)=O` [4-((2S,5S,11S,14S)-1-amino-11-(3-amino-3-oxopropyl)-14-(1-(2-(6-hydroxy-3-oxo-3H-xanthen-9-yl)-5-isothiocyanatobenzoyl)piperidine-4-carboxamido)-2-(hydroxymethyl)-5-isobutyl-1,4,7,10,13-pentaoxo-3,6,9,12-tetraazapentadecan-15-yl)phenyl dihydrogen phosphate] ({X2-Inp}-[pY]QGLS-NH2), the Kd rises from 5.3 µM to 14.2 µM (2.7-fold). The first binds more tightly here.

Going from `CC(C)C[C@H](NC(=O)CNC(=O)[C@H](CCC(N)=O)NC(=O)[C@H](Cc1ccc(OP(=O)(O)O)cc1)NC(=O)Cc1cccc(NC(=O)c2cc(N=C=S)ccc2-c2c3ccc(=O)cc-3oc3cc(O)ccc23)c1)C(=O)N[C@@H](CO)C(N)=O` [4-((2S,5S,11S,14S)-1-amino-11-(3-amino-3-oxopropyl)-14-(2-(3-(2-(6-hydroxy-3-oxo-3H-xanthen-9-yl)-5-isothiocyanatobenzamido)phenyl)acetamido)-2-(hydroxymethyl)-5-isobutyl-1,4,7,10,13-pentaoxo-3,6,9,12-tetraazapentadecan-15-yl)phenyl dihydrogen phosphate] (X2-[Phac(3-amino)][pY]QGLS-NH2) to `CC(C)C[C@H](NC(=O)CNC(=O)[C@H](CCC(N)=O)NC(=O)[C@H](Cc1ccc(OP(=O)(O)O)cc1)NC(=O)c1ccc(NC(=O)c2cc(N=C=S)ccc2-c2c3ccc(=O)cc-3oc3cc(O)ccc23)cc1)C(=O)N[C@@H](CO)C(N)=O` [4-((2S,5S,11S,14S)-1-amino-11-(3-amino-3-oxopropyl)-14-(4-(2-(6-hydroxy-3-oxo-3H-xanthen-9-yl)-5-isothiocyanatobenzamido)benzamido)-2-(hydroxymethyl)-5-isobutyl-1,4,7,10,13-pentaoxo-3,6,9,12-tetraazapentadecan-15-yl)phenyl dihydrogen phosphate] ({X2-4Abz}-[pY]QGLS-NH2), the Kd rises from 0.77 µM to 23.9 µM (31-fold). The first binds more tightly here.

`CC(C)C[C@H](NC(=O)CNC(=O)[C@H](CCC(N)=O)NC(=O)[C@H](Cc1ccc(OP(=O)(O)O)cc1)NC(=O)CC(O)CNC(=O)c1cc(N=C=S)ccc1-c1c2ccc(=O)cc-2oc2cc(O)ccc12)C(=O)N[C@@H](CO)C(N)=O` (stereo partly drawn) [4-((2S,5S,11S,14S)-1-amino-11-(3-amino-3-oxopropyl)-14-(3-hydroxy-4-(2-(6-hydroxy-3-oxo-3H-xanthen-9-yl)-5-isothiocyanatobenzamido)butanamido)-2-(hydroxymethyl)-5-isobutyl-1,4,7,10,13-pentaoxo-3,6,9,12-tetraazapentadecan-15-yl)phenyl dihydrogen phosphate] (X2-[X4][pY]QGLS-NH2) and `CC(C)C[C@H](NC(=O)CNC(=O)[C@H](CCC(N)=O)NC(=O)[C@H](Cc1ccc(OP(=O)(O)O)cc1)NC(=O)[C@H](O)CCNC(=O)c1cc(N=C=S)ccc1-c1c2ccc(=O)cc-2oc2cc(O)ccc12)C(=O)N[C@@H](CO)C(N)=O` [4-((2S,5S,11S,14S)-1-amino-11-(3-amino-3-oxopropyl)-14-((R)-2-hydroxy-4-(2-(6-hydroxy-3-oxo-3H-xanthen-9-yl)-5-isothiocyanatobenzamido)butanamido)-2-(hydroxymethyl)-5-isobutyl-1,4,7,10,13-pentaoxo-3,6,9,12-tetraazapentadecan-15-yl)phenyl dihydrogen phosphate] (X2-[X6][pY]QGLS-NH2) are within 1.5-fold of each other in Kd: 8.6 µM for the first, 9 µM for the second.

Compared with `CC(C)C[C@H](NC(=O)CNC(=O)[C@H](CCC(N)=O)NC(=O)[C@H](Cc1ccc(OP(=O)(O)O)cc1)NC(=O)C1CN(C(=O)c2cc(N=C=S)ccc2-c2c3ccc(=O)cc-3oc3cc(O)ccc23)CCN1)C(=O)N[C@@H](CO)C(N)=O` (stereo partly drawn) [4-((2S,5S,11S,14S)-1-amino-11-(3-amino-3-oxopropyl)-14-(4-(2-(6-hydroxy-3-oxo-3H-xanthen-9-yl)-5-isothiocyanatobenzoyl)piperazine-2-carboxamido)-2-(hydroxymethyl)-5-isobutyl-1,4,7,10,13-pentaoxo-3,6,9,12-tetraazapentadecan-15-yl)phenyl dihydrogen phosphate] (H-[X1](X2)[pY]QGLS-NH2), `CC(C)C[C@H](NC(=O)CNC(=O)[C@H](CCC(N)=O)NC(=O)[C@H](Cc1ccc(OP(=O)(O)O)cc1)NC(=O)[C@H]1CC[C@@H](NC(=O)c2cc(N=C=S)ccc2-c2c3ccc(=O)cc-3oc3cc(O)ccc23)CC1)C(=O)N[C@@H](CO)C(N)=O` [cis-4-((2S,5S,11S,14S)-1-amino-11-(3-amino-3-oxopropyl)-14-(4-(2-(6-hydroxy-3-oxo-3H-xanthen-9-yl)-5-isothiocyanatobenzamido)cyclohexanecarboxamido)-2-(hydroxymethyl)-5-isobutyl-1,4,7,10,13-pentaoxo-3,6,9,12-tetraazapentadecan-15-yl)phenyl dihydrogen phosphate] (X2-[Achc(cis-1,4)][pY]QGLS-NH2) is 19-fold lower in Kd: 9.5 µM for the first, 0.5 µM for the second. The second binds more tightly here.

`CC(C)C[C@H](NC(=O)CNC(=O)[C@H](CCC(N)=O)NC(=O)[C@H](Cc1ccc(OP(=O)(O)O)cc1)NC(=O)c1ccc(CNC(=O)c2cc(N=C=S)ccc2-c2c3ccc(=O)cc-3oc3cc(O)ccc23)cc1)C(=O)N[C@@H](CO)C(N)=O` [4-((2S,5S,11S,14S)-1-amino-11-(3-amino-3-oxopropyl)-14-(4-((2-(6-hydroxy-3-oxo-3H-xanthen-9-yl)-5-isothiocyanatobenzamido)methyl)benzamido)-2-(hydroxymethyl)-5-isobutyl-1,4,7,10,13-pentaoxo-3,6,9,12-tetraazapentadecan-15-yl)phenyl dihydrogen phosphate] ({X2-4Amb}-[pY]QGLS-NH2) and `CC(C)C[C@H](NC(=O)CNC(=O)[C@H](CCC(N)=O)NC(=O)[C@H](Cc1ccc(OP(=O)(O)O)cc1)NC(=O)[C@H]1CC[C@H](CNC(=O)c2cc(N=C=S)ccc2-c2c3ccc(=O)cc-3oc3cc(O)ccc23)CC1)C(=O)N[C@@H](CO)C(N)=O` [trans-4-((2S,5S,11S,14S)-1-amino-11-(3-amino-3-oxopropyl)-14-(4-((2-(6-hydroxy-3-oxo-3H-xanthen-9-yl)-5-isothiocyanatobenzamido)methyl)cyclohexanecarboxamido)-2-(hydroxymethyl)-5-isobutyl-1,4,7,10,13-pentaoxo-3,6,9,12-tetraazapentadecan-15-yl)phenyl dihydrogen phosphate] ({X2-Trx}-[pY]QGLS-NH2) are within 1.5-fold of each other in Kd: 12.3 µM for the first, 18 µM for the second.

For `CC(C)C[C@H](NC(=O)CNC(=O)[C@H](CCC(N)=O)NC(=O)[C@H](Cc1ccc(OP(=O)(O)O)cc1)NC(=O)[C@H]1CC[C@H](NC(=O)c2cc(N=C=S)ccc2-c2c3ccc(=O)cc-3oc3cc(O)ccc23)CC1)C(=O)N[C@@H](CO)C(N)=O` [trans-4-((2S,5S,11S,14S)-1-amino-11-(3-amino-3-oxopropyl)-14-(4-(2-(6-hydroxy-3-oxo-3H-xanthen-9-yl)-5-isothiocyanatobenzamido)cyclohexanecarboxamido)-2-(hydroxymethyl)-5-isobutyl-1,4,7,10,13-pentaoxo-3,6,9,12-tetraazapentadecan-15-yl)phenyl dihydrogen phosphate] (X2-[Achc(trans-4)][pY]QGLS-NH2), the Kd was 25.4 µM.

These molecules were tested against T1, SHC-transforming protein 1 (assay: Displacement of FITC-tagged NH-(CH2)4-CO-phospho-tyrosine-glutamine-glycine-leucine-serine-amide from Shc Src homology 2 domain by fluorescence anisotropy competition assay).
Summary of the method: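 Competition: preformed complex of 2 μM Shc SH2 protein with 10 nM FITC-labelled reference peptide in HEPES/NaCl pH 7.5 buffer, 10% DMSO; unlabelled peptides serially diluted from 500 μM. Anisotropy read at 485/535 nm. Fractional binding fitted with an order-3 spline with three knots; IC50 taken where the spline reaches one half.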

`C=CCCNC(=O)[C@H](CC(C)C)N(CCC=C)C(=O)CNC(=O)[C@H](CCC(N)=O)NC(=O)[C@H](Cc1ccc(OP(=O)(O)O)cc1)NC(C)=O` [4-((2S,5S,11S)-2-acetamido-5-(3-amino-3-oxopropyl)-10-(but-3-enyl)-11-isobutyl-3,6,9,12-tetraoxo-4,7,10,13-tetraazaheptadec-16-enyl)phenyl dihydrogen phosphate] and `C=CCCNC(=O)[C@H](CO)NC(=O)[C@H](CC(C)C)N(CCC=C)C(=O)CNC(=O)[C@H](CCC(N)=O)NC(=O)[C@H](Cc1ccc(OP(=O)(O)O)cc1)NC(C)=O` [4-((2S,5S,11S,14S)-2-acetamido-5-(3-amino-3-oxopropyl)-10-(but-3-enyl)-14-(hydroxymethyl)-11-isobutyl-3,6,9,12,15-pentaoxo-4,7,10,13,16-pentaazaicos-19-enyl)phenyl dihydrogen phosphate] (Ac-[pY]QG[X3]S-{NH(but-3-enyl)}) are within 1.5-fold of each other in IC50: 84 µM for the first, 89 µM for the second.
